Laboratory results reported in ChEMBL document CHEMBL3797181, “Structure-Based Optimization of a Small Molecule Antagonist of the Interaction Between WD Repeat-Containing Protein 5 (WDR5) and Mixed-Lineage Leukemia 1 (MLL1)” (J Med Chem, 2016).
Positions of bridges follow the written chain, without caps; N, C: chain ends. Non-standard residues stand in square brackets, D forms with d. Residues, ends and D or L forms follow the SMILES beside them. *: point of attachment. d(αMeK) = C[C@@](N)(CCCCN)C(=O)O; dPhg = N[C@@H](C(=O)O)c1ccccc1; Isobutyryl = CC(C)C(=O)*; Abu = CC[C@H](N)C(=O)O

Columns and labels:
[1] = Apparent solubility of compound in DMSO; type: physicochemical
[2] = Apparent solubility of compound in methanol; type: physicochemical
[3] = Apparent solubility of compound in acetonitrile; type: physicochemical
[4] = Half life in NOD/SCID mouse plasma at 3 mg/kg, iv; type: ADME, organism-based
How it was run: (§1)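 Female NOD-SCID mice, n = 3 per route, received 3 mg/kg IV or 30 mg/kg IP, with an undosed control group (n = 3). Blood was drawn at 5, 15, 30 min and 1, 2, 4, 6 and 24 h. Plasma was separated by centrifugation and stored at −80 °C until analysis. Cmax, Tmax, t1/2, AUC, Cl and VD were derived.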

[5] = Cmax in NOD/SCID mouse plasma at 30 mg/kg, ip up to 24 hrs; type: ADME, organism-based; design: dose 30 mg/kg, route intraperitoneal; how it was run: as §1
[6] = Apparent permeability from apical to basolateral side in human Caco2 cells; type: ADME, cell-based; conditions: Caco-2
[7] = Clearance in NOD/SCID mouse plasma at 3 mg/kg, iv up to 24 hrs; type: ADME, organism-based; how it was run: as §1
[8] = Volume of distribution in NOD/SCID mouse plasma at 3 mg/kg, iv up to 24 hrs; type: ADME, organism-based; how it was run: as §1
[9] = Tmax in NOD/SCID mouse plasma at 3 mg/kg, iv; type: ADME, organism-based; how it was run: as §1
[10] = Metabolic stability in mouse liver microsomes assessed as parent compound remaining after 0.5 hrs; type: ADME; conditions: read-out: Stability
[11] = Apparent permeability from basolateral to apical side in human Caco2 cells; type: ADME, cell-based; conditions: Caco-2
[12] = AUC in NOD/SCID mouse plasma at 3 mg/kg, iv up to 24 hrs; type: ADME, organism-based; design: time < 24 hr, dose 3 mg/kg, route intravenous; how it was run: as §1
[13] = AUC in NOD/SCID mouse plasma at 30 mg/kg, ip up to 24 hrs; type: ADME, organism-based; design: dose 30 mg/kg, time < 24 hr, route intraperitoneal; how it was run: as §1
[14] = Tmax in NOD/SCID mouse plasma at 30 mg/kg, ip; type: ADME, organism-based; how it was run: as §1
[15] = Metabolic stability in mouse plasma assessed as parent compound remaining after 0.5 hrs; type: ADME, cell-free; conditions: read-out: Stability
[16] = Cmax in NOD/SCID mouse plasma at 3 mg/kg, iv up to 24 hrs; type: ADME, organism-based; design: dose 3 mg/kg, route intravenous; how it was run: as §1
[17] = Bioavailability in NOD/SCID mouse plasma at 30 mg/kg, ip up to 24 hrs; type: ADME, organism-based
MV4-11 = assay: Growth inhibition of human MV4-11 cells assessed as reduction in cell viability after 3 days; type: functional; conditions: MV4-11, 72 h
[18] = Growth inhibition of human KOPN8 cells assessed as reduction in cell viability after 3 days; type: functional; conditions: KOPN-8, 72 h
[19] = Growth inhibition of human MOLM13 cells assessed as reduction in cell viability after 3 days; type: functional; conditions: MOLM-13, 72 h

Structure (SMILES)	solubility [1]	solubility [2]	solubility [3]	also measured
Cc1cccc(C(=O)Nc2cc(-c3ccc(CN4CCOCC4)cc3)ccc2N2CCN(C)CC2)c1	soluble	soluble	soluble	–
Cc1cccc(C(=O)Nc2cc(-c3ccc(N4CCCC4)cc3)ccc2N2CCN(C)CC2)c1	soluble	soluble	soluble	–
Cc1cccc(C(=O)Nc2cc(-c3cccc4c3OCC4)ccc2N2CCN(C)CC2)c1	soluble	soluble	soluble	–
Cc1cccc(C(=O)Nc2cc(-c3ccccc3CN3CCOCC3)ccc2N2CCN(C)CC2)c1	soluble	soluble	soluble	–
Cc1cccc(C(=O)Nc2cc(-c3cccc(CN4CCOCC4)c3)ccc2N2CCN(C)CC2)c1	soluble	soluble	soluble	–
CN1CCN(c2ccc(-c3cccc(CN4CCOCC4)c3)cc2NC(=O)c2c[nH]c(=O)cc2C(F)(F)F)CC1	–	–	–	half-life [4]: 287 min; Cmax [5]: 6.85 µM; Papp A→B [6]: 0.1 ×10⁻⁶ cm/s; clearance [7]: 53.9 mL/min/kg; Vd [8]: 15.6 L/kg; Tmax [9]: 5 min; remaining at 0.5 h [10]: 85%; Papp B→A [11]: 16.8 ×10⁻⁶ cm/s; AUC at 24 h [12]: 1010 ng·h/mL; AUC at 24 h [13]: 6810 ng·h/mL; Tmax [14]: 15 min; remaining at 0.5 h [15]: 100%; Cmax [16]: 1260 nM; bioavailability [17]: 67%
Cc1cccc(C(=O)Nc2cc(-c3cccc(N4CCCC4)c3)ccc2N2CCN(C)CC2)c1	soluble	soluble	soluble	–
Cc1cccc(C(=O)Nc2cc(-c3ccc4c(c3)CCO4)ccc2N2CCN(C)CC2)c1	soluble	soluble	soluble	–
CC[C@@H]1NC(=O)[C@H](CCCNC(=N)N)NC(=O)[C@](C)(NC(=O)C(C)C)CCCCNC(=O)[C@@H](c2ccccc2)NC1=O (Isobutyryl-[d(αMeK)]R[Abu][dPhg]; lactam 1-C)	–	–	–	GI50 (MV4-11): 12.4 µM; GI50 [18]: 29.7 µM; GI50 [19]: 24 µM
